Data reported in ChEMBL document CHEMBL4118142, “Novel amidrazone derivatives: Design, synthesis and activity evaluation” (Bioorg Med Chem, 2018).
Calls of active or inactive are those of the source. The calls are words filed in the database; no cut-off is given here.

What was measured:
[1] = Cytotoxicity against rat articular chondrocytes assessed as decrease in cell viability at 1.563 to 25 uM after 24 hrs by MTT assay
Summary of the method: (§1)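 Primary rat articular chondrocytes were seeded at 5 × 10^3 cells/well and incubated 24 h in DMEM with 10% FBS. They were then exposed to compound for 24 h. MTT (5 mg/mL stock) was added for 4 h at 37 °C, formazan was dissolved in DMSO, and OD was read at 492 nm against a cell-free blank. Run in triplicate, three independent experiments, means ± SE.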

[2] = target: T1, Acid-sensing ion channel 1 (Rattus norvegicus) (UniProt P55926); assay: Inhibition of acid-induced ASIC1a protein expression in rat articular chondrocytes at 1.563 to 25 uM pretreated for 24 hrs followed by acid medium stimulation at pH 6 for 3 hrs by Western blot analysis; type: cell-based
T1 sequence (whole entry): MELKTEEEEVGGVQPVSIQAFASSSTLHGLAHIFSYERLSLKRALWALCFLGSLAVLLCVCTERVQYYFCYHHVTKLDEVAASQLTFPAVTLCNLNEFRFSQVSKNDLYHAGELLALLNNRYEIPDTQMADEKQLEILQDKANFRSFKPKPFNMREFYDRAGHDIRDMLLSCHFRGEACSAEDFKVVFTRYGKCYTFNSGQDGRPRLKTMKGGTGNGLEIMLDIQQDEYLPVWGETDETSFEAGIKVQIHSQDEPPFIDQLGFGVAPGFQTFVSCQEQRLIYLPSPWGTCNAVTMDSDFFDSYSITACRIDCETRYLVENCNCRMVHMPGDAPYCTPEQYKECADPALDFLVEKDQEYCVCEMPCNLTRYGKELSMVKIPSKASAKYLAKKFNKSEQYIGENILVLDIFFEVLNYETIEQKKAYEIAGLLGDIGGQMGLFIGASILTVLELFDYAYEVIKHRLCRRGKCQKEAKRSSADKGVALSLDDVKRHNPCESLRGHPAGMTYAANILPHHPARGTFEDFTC
Summary of the method: (§2)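 Primary rat articular chondrocytes in DMEM/10% FBS at 37 °C, 5% CO2 were pretreated with compound for 24 h, then stimulated with acidic medium (pH 6.0) for 3 h. Cells kept at pH 7.4 served as control. Cells were PBS-washed and lysed, and ASIC1a was measured by Western blot with β-actin as internal control. Mean ± SD of three independent experiments.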

[3] = Cytotoxicity against rat articular chondrocytes assessed as decrease in cell viability at 3.125 to 25 uM after 24 hrs by MTT assay; summary of the method: as §1
[4] = target: T1, Acid-sensing ion channel 1 (Rattus norvegicus); assay: Inhibition of acid-induced ASIC1a protein expression in rat articular chondrocytes at 3.125 to 50 uM pretreated for 24 hrs followed by acid medium stimulation at pH 6 for 3 hrs by Western blot analysis; type: cell-based; summary of the method: as §2
[5] = target: T1, Acid-sensing ion channel 1 (Rattus norvegicus); assay: (§3) Inhibition of ASIC1a in rat articular chondrocytes assessed as decrease in acid-induced intracellular calcium level at 25 uM pretreated with compound followed by acid medium stimulation in presence of voltage gated calcium channel inhibitor nimodipine after 24 hrs by Fluo-3AM dye based laser scanning confocal microscopy relative to control; type: cell-based
Summary of the method: (§4)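 Primary rat articular chondrocytes (1 × 10^5 cells) were grown 24 h, then loaded with 10 μM Fluo-3-AM plus 0.02% Pluronic F-127 for 30 min at 37 °C and washed. Nimodipine (5 μM) was present in the extracellular fluid. Cells were perfused with D-Hank's containing compound, then with Hank's solution at pH 6.0. Confocal fluorescence (ex 488, em 525 nm) was imaged up to 5 min. Result reported as % inhibition of Ca2+ fluorescence intensity.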

[6] = target: T2, Acid-sensing ion channel 1 (Rattus norvegicus, UniProt P55926); assay: Inhibition of ASIC1 in Sprague-Dawley rat articular chondrocytes assessed as decrease in acid-induced intracellular calcium level by Fluo-3AM dye based laser scanning confocal microscopy; type: cell-based
T2 sequence (P55926 whole entry): T1 sequence (whole entry)
Summary of the method: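 Primary rat articular chondrocytes were seeded at 1 × 10^5 cells and used after 24 h. Cells were loaded with 10 µM Fluo-3-AM plus 0.02% Pluronic F-127 for 30 min at 37 °C, washed, and kept with 5 µM nimodipine in the extracellular fluid. They were perfused with D-Hank's, then compound, then pH 6.0 Hank's. Confocal readout at ex 488/em 525 nm over 5 min gave the fluorescence-intensity inhibition rate.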

[7] = target: T1, Acid-sensing ion channel 1 (Rattus norvegicus); assay: as §3, with “50” for “25”; type: cell-based; summary of the method: as §4
[8] = target: T2, Acid-sensing ion channel 1; assay: Inhibition of ASIC1a in rat dorsal root ganglion neurons assessed as reduction in peak current preincubated for 120 secs followed by acid medium stimulation at pH 5.5 for 3 secs by automated patch clamp electrophysiology assay
[9] = Cytotoxicity against rat articular chondrocytes assessed as decrease in cell viability at 50 uM after 24 hrs by MTT assay; summary of the method: as §1

inhibition of ASIC1a protein expression (active/not active) [2]	inhibition [4]	inhibition [5] [%]	SMILES	Activity [1]	further results
Active			N=C(NN)c1ccc2cc(/C=C/c3cccc(F)c3)ccc2c1	Non-Toxic	
	Active	68.9	COc1ccc(/C=C/c2ccc3cc(C(=N)NN)ccc3c2)cc1		Activity [3]: Non-Toxic
Active		59.5	N=C(NN)c1ccc2cc(/C=C/c3cccc(Cl)c3)ccc2c1	Non-Toxic	
inactive			N=C(NN)c1ccc2cc(/C=C/c3ccc(F)cc3)ccc2c1	Non-Toxic	
			N=C(N)NC(=O)c1nc(Cl)c(N)nc1N [AMILORIDE]		IC50 [6]: 30.2 µM
Active		52.1	N=C(NN)c1ccc2cc(/C=C/c3ccccc3F)ccc2c1	Non-Toxic	
	Active		N=C(NN)c1ccc2cc(/C=C/c3ccc(Cl)cc3)ccc2c1		Activity [3]: Non-Toxic; inhibition [7]: 20.8%
			CC(C)C1c2cc(C3CC3c3ccc4cc(C(=N)N)ccc4c3)ccc2CCN1C (centres undefined)		IC50 [8]: 2000 nM
	Active		Cc1ccc(/C=C/c2ccc3cc(C(=N)NN)ccc3c2)cc1		Activity [9]: Toxic; inhibition [7]: 63.2%
Active		33.4	N=C(NN)c1ccc2cc(/C=C/c3ccccc3)ccc2c1	Non-Toxic	
